Experiment: Cytotoxicity against human 786-O cells assessed as growth inhibition by MTS assay
Format: functional, cell-based
Conditions: 786-0; call rule not given here
How it was run: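 Cells seeded at 2 × 10³/well in complete medium; after 24 h, serial doses 0.05−100 μM or DMSO vehicle in medium with 2% FBS for 3 days, medium with fresh compound replaced every 2 days. Viability by MTS reduction to formazan, read as 492/620 nm absorbance ratio; IC50 derived. Cells checked mycoplasma-free by Hoechst method.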

SMILES	IC50	IC50 (Homo sapiens, read-out: IC50) [µM]
O=C(NC[C@@H](O)c1cc(Br)c(O)c(Br)c1)c1[nH]cc(Br)c1Br	Not Active	–
O=C(NCCc1c(Br)[nH]c2cc(Br)cc(O)c12)c1cc(Br)c(Br)[nH]1	–	15.1
COc1ccc(C(=O)C(NC(=O)c2cc(Br)c(Br)[nH]2)OC)cc1Br (stereo unspecified)	–	100
COc1cccc2c1C(=O)c1c(O)c3c(c(O)c1C2=O)C[C@@](O)(C(=O)CO)C[C@@H]3O[C@H]1C[C@H](N)[C@H](O)[C@H](C)O1 [DOXORUBICIN]	–	0.13
O=c1[nH]cc(-c2c(Br)[nH]c3ccc(Br)cc23)n2c(Br)c(Br)c(Br)c12	–	27
O=C1N[C@H](O)[C@H](c2c(Br)[nH]c3ccc(Br)cc23)n2c(Br)c(Br)c(Br)c21	Not Active	–
O=C(NC[C@@H](O)c1cc(Br)c(O)c(Br)c1)c1[nH]c(Br)c(Br)c1Br	Not Active	–
CCO[C@H](CNC(=O)c1[nH]c(Br)c(Br)c1Br)c1cc(Br)c(O)c(Br)c1	Not Active	–
O=C(NC[C@@H](O)c1cc(Br)c(O)c(Br)c1)c1cc(Br)c(Br)[nH]1	Not Active	–
CO[C@H]1NC(=O)c2c(Br)c(Br)c(Br)n2[C@H]1c1c(Br)[nH]c2ccc(Br)cc12	–	7.8
O=c1c2c(Br)c(Br)cn2c(-c2cc(Br)c(O)c(Br)c2)cn1-n1cc(-c2cc(Br)c(O)c(Br)c2)n2c(Br)c(Br)cc2c1=O	Not Active	–
